Compound activity: PubChem, several laboratories
PP1 counter: blocks human PP1-alpha phosphatase, a PP5 counter-screen | inhibition, % at 6.7 µM | purified PP1alpha, OMFP fluorescence | AID 2235 | actives 0.9% (n = 320,000) | P62136;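 active = inhibition above the mean inhibition of all tested compounds plus 3 SD, computed separately for each screening campaign, cut at about 15% in these data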
Target sequence (P62136 whole entry, looked up): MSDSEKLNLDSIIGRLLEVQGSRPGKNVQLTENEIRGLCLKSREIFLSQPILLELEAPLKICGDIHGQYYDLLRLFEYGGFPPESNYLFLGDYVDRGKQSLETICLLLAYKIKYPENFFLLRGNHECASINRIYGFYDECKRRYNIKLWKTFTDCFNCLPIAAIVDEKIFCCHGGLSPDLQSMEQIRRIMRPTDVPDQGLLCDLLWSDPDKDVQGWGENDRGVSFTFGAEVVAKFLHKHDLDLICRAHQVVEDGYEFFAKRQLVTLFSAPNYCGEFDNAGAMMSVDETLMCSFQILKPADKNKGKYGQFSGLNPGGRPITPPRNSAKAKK
Fh CTSL1 inh: cathepsin L1 inhibition, PFM18AAP counter-screen | actives 0.49% (n = 300,000) | recombinant F. hepatica cathepsin L1, Z-Leu-Arg-MCA fluorescence | inhibition, % at 5.96 µM;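 active = inhibition above the mean of all tested compounds plus 3 SD, set per screening campaign, cut at about 17% in these data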;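 also: 0% = plate median of test compound wells and 100% = 1 µM Z-Phe-Ala-diazomethylketone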
PP5 inh: inhibitors of human protein phosphatase 5 (PP5); inhibition, % at 6.7 µM; purified PP5c, OMFP substrate fluorescence; AID 1987; actives 0.18% (n = 320,000);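 active = inhibition above the campaign's mean inhibition across all tested compounds plus 3 SD, cut at about 9.5% in these data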;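 also: 0% = DMSO only and 100% = 100 µM cantharidin control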
Myeloid diff 2: myeloid differentiation induction; ER-HoxA9 myeloid progenitors, lysozyme-GFP differentiation, flow cytometry; calls only at 10 µM; actives 1% (n = 360,000); AID 624256;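 active = normalized GFP-positive differentiation at or above the plate's own cutoff, the solvent-only control mean plus 3 SD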;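 also: cells exposed to compound for four days before flow analysis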
NadD block: inhibitors of Staphylococcus aureus NadD; purified NadD enzyme, colorimetric absorbance read-out; actives 0.78% (n = 360,000); inhibition, % at 20 µM; AID 602399; in the data active = inhibition above about 26%
HCV core dimer: HCV core protein dimerization inhibition; actives 0.33% (n = 300,000); inhibition, % at 5 µM; TR-FRET GST/Flag-core106 dimerization, 1536-well; AID 1899;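 active = inhibition above the mean of all tested compounds plus 3 SD, set per screening campaign, cut at about 45% in these data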
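Material: Tagged HCV core106 pair (GST and Flag) | Amount: GST-core106 13.5 nM, Flag-core106 17 nM | Medium: KF-containing HEPES buffer, pH 7.45, DTT, CHAPS, BSA | Reagent: Eu donor and XL665 acceptor anti-tag antibodies | Schedule: 4 h at 22.5 °C | Technique: Time-resolved FRET, ex 340 nm, em 617 and 671 nm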
Numbers without * were called inactive; i = inactive; x = no result shown; + = active, no number. Hits are enriched below; roughly 3.1% of the tested compounds scored in any of these assays.

SMILES	PP1 counter	Fh CTSL1 inh	PP5 inh	Myeloid diff 2	NadD block	HCV core dimer
C/C(=N\OCc1nc2ccccc2c(=O)n1/N=C/c1cc(C)cc([N+](=O)[O-])c1O)c1ccccc1	14.6	5.9	-0.5	i	-6.7	10.2
O=C(N=Nc1c(O)[nH]c2ccc(Br)cc12)c1cc(-c2cccc3ccccc23)n[nH]1	10.5	2.5	-5.1	i	38.8*	4.9
CCn1cc(C(=O)O)c(=O)c2cc(F)c(N3CCN(C(=S)NC(=O)c4ccccc4F)CC3)cc21	3.5	1.3	-2.3	i	3.3	1.9
CC1CCN(CCNC(=O)C2CCCN(S(=O)(=O)c3cccc4nonc34)C2)CC1 (stereo not given)	-4.7	24.1*	-0.7	i	-4.6	-2.5
C/C(=N\OCc1nc2ccccc2c(=O)n1/N=C/c1cc([N+](=O)[O-])ccc1O)c1ccccc1	7.5	2.4	-0.2	i	31.8*	6.8
Cn1c(=O)c(C(=O)Nc2ccccc2S(N)(=O)=O)c(O)c2ccccc21	-4.9	-2.3	1.3	i	-4.7	0.0
N=C1/C(=C\c2ccc(-c3cccc(Cl)c3)o2)C(=O)N=C2SC=C(c3ccccc3)N12	6.5	-9.5	-8.0	i	75.4*	40.8
O=C(N/N=C/C=C/c1ccccc1)c1cccc(Br)c1	1.2	17.7*	-1.5	i	9.0	-8.0
CC(=O)C1=CCC(c2ccc(Br)cc2)N(S(=O)(=O)c2ccc(C)cc2)C1 (stereo not given)	x	x	x	i	-8.3	x
Brc1ccc(-c2nnc(-c3ccccc3Br)o2)cc1	-0.6	0.5	0.7	i	4.6	12.2
CCCNC(=O)c1cc(C2CCCN(S(=O)(=O)c3cccc4cccnc34)C2)on1 (stereo not given)	x	x	x	i	5.7	x
Cc1ccc(/C=C/C(=O)OCC(=O)c2ccc3c(c2)NC(=O)CO3)o1	x	x	x	i	13.6	x
O=C(O)C1CC=CCC1C(=O)N1CCCC1 (stereo not given)	-11.8	18.0*	0.9	i	6.9	-6.4
Nc1ccc(C(=O)NCC(=O)O)cc1	-4.3	2.8	-0.7	+	-0.1	7.7
Cc1cc(C(=O)O)ccc1N/C=C1\CCCC(C)C1=O (stereo not given)	2.7	-1.2	1.5	i	0.0	-1.1
Cc1nnc(SCC(=O)Nc2c(Cl)cccc2Cl)n(N)c1=O	0.1	2.8	-2.8	i	-3.8	-2.6
CCOC(=O)CCC(=O)O[C@H]1[C@H](O[C@@H]2[C@@H](C)[C@H](O[C@H]3C[C@@](C)(OC)[C@@H](O)[C@H](C)O3)[C@@H](C)C(=O)O[C@H](CC)[C@@](C)(O)[C@H](O)[C@@H](C)C(=O)[C@H](C)C[C@@]2(C)O)O[C@H](C)C[C@@H]1N(C)C	1.2	1.6	-2.3	+	-1.3	7.0
Cc1ccc2c(c1)c(C)c(C)n2CC(O)Cn1nnc2ccccc21 (stereo not given)	-0.5	1.5	1.8	+	5.8	-7.8
Nc1cc(N)nc(SCC(=O)N2CCN(S(=O)(=O)c3ccccc3)CC2)n1	-2.6	2.4	0.8	i	1.8	-2.7
O=C(COc1ccccc1[N+](=O)[O-])N(Cc1ccco1)C1CCS(=O)(=O)C1 (stereo not given)	-4.7	25.3*	-0.9	i	2.7	7.7
CCC1CCCCN1CCCNC(=O)C1CC(=O)N(CCc2ccccc2)C1 (stereo not given)	-3.4	27.6*	1.2	i	-7.4	-9.6
COc1ccc(N2CCN(c3ccc(S(=O)(=O)N(C(C)C)C(C)C)cn3)CC2)cc1	-2.5	0.8	-0.1	i	-5.7	10.1
O=C(CCCOc1ccccc1)NN1C(=O)NC2(CCCCC2)C1=O	-4.1	-5.9	1.2	i	-0.2	-4.0
Cc1ccc2c(cnn2C(=O)CCCC(=O)NCc2ccc(F)cc2)c1	1.9	87.1*	4.0	i	-11.6	9.3
Cc1ccccc1C(=O)NNC(=O)c1cc(S(=O)(=O)N2CCOCC2)ccc1C	-0.8	x	0.1	i	-2.3	x
SMILES	PP1 counter	Fh CTSL1 inh	PP5 inh	Myeloid diff 2	NadD block	HCV core dimer
CC1CN=C(c2ccccc2)O1 (stereo not given)	x	x	x	i	1.3	x
O=C(c1ccco1)[C@@H]1[C@@H]2C(=O)N(c3ccccc3)C(=O)[C@@H]2C2c3ccccc3C=CN21 (stereo not given in full)	2.6	28.2*	4.1	i	7.8	24.2
CCOC(=O)c1c(C)[nH]c(C(=O)/C(C#N)=C/c2ccc(OC)c(OC)c2)c1C	2.8	0.0	1.7	+	-1.5	9.4
Cc1csc2nc(O)c(C(=O)NCc3ccc4c(c3)OCO4)c(=O)n12	17.1*	3.1	-1.6	i	10.0	3.0
N=C1/C(=C\c2ccc(-c3ccc(C(=O)O)cc3)o2)C(=O)N=C2SC=C(c3ccccc3)N12	x	x	x	i	67.4*	x
CC(C)(C)Nc1nc(SCc2ccccc2)nc(N2CCOCC2)n1	-0.7	18.6*	3.5	i	3.6	-0.2
CCOc1cc(/C=C/C(=O)NCCc2ccc(S(N)(=O)=O)cc2)ccc1OCC(C)C	2.8	19.0*	4.5	i	-6.9	5.6
CS(=O)(=O)N1N=C(c2ccccc2)CC1c1ccc2c(c1)OCO2 (stereo not given)	-0.3	3.1	-0.1	+	-3.4	-1.8
[O-][N+](=Cc1ccccc1)CC1(O)CCCCC1	x	x	x	i	3.1	x
COc1cc2c(cc1OC)C1(NCC2)C(=O)Nc2ccccc21 (stereo not given)	-2.6	-5.7	2.0	i	-0.2	0.9
Cc1ccsc1C=Nc1ccc(O)cc1	10.9	102.3*	8.1	i	4.4	-16.7
CNC(=O)C[C@H]1C(=O)N(CCc2ccccc2)C[C@@H]1C	x	x	x	i	-0.5	x
C/C=C\C=C\C(=O)N1CC2(CC(c3cccc(NC(=O)CC)c3)=NO2)C[C@H]1C(N)=O (stereo not given in full)	0.2	-0.9	1.0	i	-1.5	48.4*
CC(=O)c1cccc(NC(=O)Nc2cc3sccc3n2C)c1	14.9	1.6	0.9	x	x	51.1*
O=C(NCC(=O)N1CCOCC1)c1ccc(Cl)cc1	-0.8	0.6	0.3	i	3.6	-0.9
Cc1nc(SC(C)C(=O)NC2CCCC2)c2ccccc2n1 (stereo not given)	-2.5	x	2.3	i	-8.6	x
CCc1ccc(CNc2ccc(O)cc2)cc1	7.0	104.9*	8.6	i	-1.5	12.6
O=C(COC(=O)c1cc(S(=O)(=O)N2CCc3ccccc3C2)ccc1Cl)NCc1ccco1	4.0	-0.8	2.9	i	26.7	10.2
CCCC1=NN2C(=N)/C(=C\c3cc(C)n(-c4cccc(C)c4)c3C)C(=O)N=C2S1	-1.7	5.8	-2.9	i	53.0*	1.7
Nc1sccc1C(=O)NCc1ccccc1	x	x	x	+	x	x
C=CCn1c(SCC(=O)c2ccc(CNC(C)=O)o2)nc2ccccc2c1=O	3.7	0.8	1.7	i	-0.2	49.0*
